What is called half-life is the time needed for the level to fall by half in the phase considered. Higher therefore signals slow loss. A word on the inhibition in vivo: it is how much of the control response was suppressed.

A short description of series [1]: Metabolic stability in simulated gastric fluid assessed as compound remaining at pH 1.2 after 40 mins by HPLC analysis. In kind it is ADME. The note with it: read-out: Stability. The gist of the method: (§1)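 Compounds incubated at 37 °C in simulated gastric fluid (pH 1.2), simulated intestinal fluid (pH 6.8) or 100% human plasma for up to 180 min. […] Half-life estimated from the decay.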

Series [2] can be described thus: Half life in human plasma by HPLC analysis. In kind it is ADME, cell-free. The gist of the method:
as §1

The nature of series [3]: Stability of the compound assessed as compound remaining at RT after 18 days. The note with it: read-out: Stability. The format is physicochemical.
A short description of series [4]: Stability of the compound assessed as compound remaining at 50 degC after 1 month. In kind it is physicochemical. The note with it: read-out: Stability. The gist of the method: (§2)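 Solid-state storage stability at room temperature and at 50 °C, followed for up to 1 month (25 days for one compound). Remaining compound measured, along with the amounts of parent drug and salicylic acid generated.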

Series [5] can be described thus: Metabolic stability in simulated intestinal fluid assessed as compound remaining at pH 6.8 after 10 mins by HPLC analysis. The format is ADME. The note with it: read-out: Stability. The gist of the method: as §1
Series [6] in a line: Stability of the compound assessed as compound remaining at 50 degC after 2 days. In kind it is physicochemical. The note with it: read-out: Stability.
Series [7] can be described thus: Metabolic stability in simulated intestinal fluid assessed as compound remaining at pH 6.8 after 120 mins by HPLC analysis. In kind it is ADME. The note with it: read-out: Stability. The gist of the method:
as §1

Series [8] is described as follows: Stability of the compound assessed as compound remaining at RT measured immediately. The conditions noted are these: read-out: Stability. In kind it is physicochemical. A digest of the protocol:
as §2

Series [9] can be described thus: Metabolic stability in simulated gastric fluid assessed as compound remaining at pH 1.2 after 60 mins by HPLC analysis. The conditions noted are these: read-out: Stability. The format is ADME. The gist of the method:
as §1

Series [10] is described as follows: AUC in Wistar rat at 44.83 mg/kg, po. In kind it is ADME, organism-based. More on the design: dose 44.83 mg/kg, route oral. The note with it: plasma. The gist of the method:
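Single oral dosing in Wistar rats to compare […]. Aspirin at 30 mg/kg or the prodrug at 44.83 mg/kg (equimolar to 30 mg/kg aspirin). Plasma aspirin measured over time. AUC in µg*h/mL.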

The subject of series [11] is Rattus norvegicus. The series is described as follows: Antiplatelet activity in Sprague-Dawley rat assessed as inhibition of TXB2 formation at 44.82 mg/kg, po od after 7 days by EIA relative to vehicle-treated control. The format is functional. The note with it: 168 h. The gist of the method: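 Sprague–Dawley rats dosed orally once daily for 7 days with aspirin 30 mg/kg or prodrug 44.82 mg/kg (equimolar), with vehicle 1 ml/kg as control. Serum TXB2 levels estimated. Inhibition expressed as % reduction versus vehicle.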

Series [12] is described as follows: Metabolic stability in simulated intestinal fluid assessed as compound remaining at pH 6.8 after 5 mins by HPLC analysis. The format is ADME. The conditions noted are these: read-out: Stability. A digest of the protocol: as §1
Series [13] is described as follows: Metabolic stability in simulated gastric fluid assessed as compound remaining at pH 1.2 after 2 mins by HPLC analysis. In kind it is ADME. The note with it: read-out: Stability. A digest of the protocol: as §1
Series [14] in a line: Half life in simulated gastric fluid at pH 1.2 by HPLC analysis. In kind it is ADME. The gist of the method: as §1
The nature of series [15]: Metabolic stability in simulated intestinal fluid assessed as compound remaining at pH 6.8 after 20 mins by HPLC analysis. In kind it is ADME. The note with it: read-out: Stability. A digest of the protocol:
as §1

Series [16] in a line: Stability of the compound assessed as compound remaining at RT after 3 days. In kind it is physicochemical. The note with it: read-out: Stability.
Series [17] is described as follows: Stability of the compound assessed as compound remaining at RT after 1 month. The conditions noted are these: read-out: Stability. In kind it is physicochemical. A digest of the protocol: as §2
A short description of series [18]: Metabolic stability in simulated intestinal fluid assessed as compound remaining at pH 6.8 after 60 mins by HPLC analysis. In kind it is ADME. The note with it: read-out: Stability. The gist of the method:
as §1

Series [19] deals with Rattus norvegicus. The series is described as follows: Antiinflammatory activity in Sprague-Dawley rat assessed as plasma nitrate/nitrite at 14.94 mg/kg, po up to 8 hrs. In kind it is functional. The gist of the method:
(§3)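 Sprague–Dawley rats given compounds orally, with vehicle-dosed controls. […] Plasma nitrate/nitrite (NOx) measured by the Griess method as an indirect measure of NO released, over 8 h (sampling included 1, 2, 4 and 6 h). Plasma nitrate/nitrite AUC in µM*h.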

Series [20] is described as follows: Half life in simulated intestinal fluid at pH 6.8 by HPLC analysis. In kind it is ADME. The gist of the method: as §1
A short description of series [21]: Metabolic stability in simulated gastric fluid assessed as compound remaining at pH 1.2 after 20 mins by HPLC analysis. The format is ADME. The note with it: read-out: Stability. The gist of the method:
as §1

The nature of series [22]: AUC in Sprague-Dawley rat at 44.83 mg/kg, po. The conditions noted are these: plasma. In kind it is ADME, organism-based. More on the design: dose 44.83 mg/kg, route oral. A digest of the protocol:
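Plasma parent-drug concentration followed over time up to 8 h. AUC in µg*h/mL from the concentration–time profile. Cmax and Tmax taken from the profile.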

Series [23] is described as follows: Stability of the compound assessed as compound remaining at 50 degC measured immediately. The format is physicochemical. The note with it: read-out: Stability. The gist of the method:
as §2

The nature of series [24]: Stability of the compound assessed as compound remaining at 50 degC after 5 days. In kind it is physicochemical. The conditions noted are these: read-out: Stability. The gist of the method: as §2
A short description of series [25]: Metabolic stability in simulated gastric fluid assessed as compound remaining at pH 1.2 after 10 mins by HPLC analysis. The conditions noted are these: read-out: Stability. The format is ADME. A digest of the protocol:
as §1

A short description of series [26]: Metabolic stability in simulated intestinal fluid assessed as compound remaining at pH 6.8 measured immediately by HPLC analysis. In kind it is ADME. The conditions noted are these: read-out: Stability. A digest of the protocol: as §1
Series [27] concerns Rattus norvegicus. The series is described as follows: Antiinflammatory activity in Sprague-Dawley rat assessed as plasma nitrate/nitrite AUC at 14.94 mg/kg, po by Griess assay (reference value: 371.1 uM.h). In kind it is functional, organism-based. The arrangement: dose 14.94 mg/kg. A digest of the protocol:
as §3
(In general: Griess reagent forms a coloured azo dye with nitrite.)

Series [28] is described as follows: Metabolic stability in simulated intestinal fluid assessed as compound remaining at pH 6.8 after 2 mins by HPLC analysis. In kind it is ADME. The conditions noted are these: read-out: Stability. A digest of the protocol: as §1
Series [29] can be described thus: Metabolic stability in simulated gastric fluid assessed as compound remaining at pH 1.2 after 5 mins by HPLC analysis. In kind it is ADME. The conditions noted are these: read-out: Stability. A digest of the protocol: as §1
Series [30] deals with Rattus norvegicus. The series is described as follows: Toxicity in rat assessed as gastric lesion and ulcer area at 298.8 mg/kg, po after 5 hrs. The arrangement: dose 298.8 mg/kg, route oral. The conditions noted are these: in vivo. In kind it is organism-based, Stomach.
A short description of series [31]: Metabolic stability in simulated gastric fluid assessed as compound remaining at pH 1.2 measured immediately by HPLC analysis. In kind it is ADME. The note with it: read-out: Stability. A digest of the protocol:
as §1

The nature of series [32]: Metabolic stability in simulated gastric fluid assessed as compound remaining at pH 1.2 after 15 mins by HPLC analysis. In kind it is ADME. The note with it: read-out: Stability. The gist of the method:
as §1

The nature of series [33]: Metabolic stability in simulated gastric fluid assessed as compound remaining at pH 1.2 after 180 mins by HPLC analysis. The format is ADME. The conditions noted are these: read-out: Stability. The gist of the method:
as §1

Series [34] is described as follows: Metabolic stability in simulated gastric fluid assessed as compound remaining at pH 1.2 after 30 mins by HPLC analysis. The format is ADME. The conditions noted are these: read-out: Stability. The gist of the method:
as §1

A short description of series [35]: Metabolic stability in simulated gastric fluid assessed as compound remaining at pH 1.2 after 120 mins by HPLC analysis. The format is ADME. The note with it: read-out: Stability. The gist of the method:
as §1

In the case of `CC(=O)Oc1ccccc1C(=O)OC(C)O[N+](=O)[O-]` (stereo unspecified), the remaining at 40 min in [1] was 12%. The half-life in [2] is less than 5 min; in series [14], less than 10 min; in series [20], less than 15 min. Besides, in series [3], the remaining at 432 h stood at 99%. Moreover, the remaining at 730.5 h in [4] came to 88.3%; in [17] it was 98.6%. Also, the remaining at 10 min in series [5] was 52%; in series [25], 45%. In addition, the remaining at 48 h in series [6] came out at 98.8%. The remaining at 2 h in series [7] is 0%. The remaining at 0 days in series [8] and in series [23] was 99.1% throughout. The values for the remaining at 1 h in series [9] and in [18] were 0% and 4%, respectively. Also, the AUC came to 398000 ng·h/mL in series [10], 89800 ng·h/mL in series [22] and 1480 µM·h in the series with Rattus norvegicus [27]. The inhibition in vivo at 44.82 mg/kg with Rattus norvegicus [11] worked out at 72.6%. Also, the remaining at 5 min was 82% in series [12] and 65% in [29]. For the same compound, the figures for the remaining at 2 min in series [13] and in series [28] were 78% and 91%, respectively. In addition, the results for the remaining at 20 min in [15] and in series [21] were 32% and 14%, respectively. For the same compound, the remaining at 72 h in series [16] came out at 98.9%. Besides, the Activity turned out to be 180 µM in the series with Rattus norvegicus [19] and 1 mm2 in the series on Rattus norvegicus [30]. Besides, the remaining at 120 h in series [24] amounted to 98.2%. In addition, the remaining at 0 min in series [26] and in series [31] was 100% throughout.

With `CCC(OC(=O)[C@@H](C)c1ccc2cc(OC)ccc2c1)O[N+](=O)[O-]` (stereo partly specified), the remaining at 0.25 h in [32] was 74%. The remaining at 3 h in [33] was 7%. In addition, in series [9], the remaining at 1 h was 51%. Further, in series [14], the half-life is 60 min. The remaining at 0.5 h in series [34] was 62%. Further, the remaining at 2 h in series [35] is 39%. Moreover, the remaining at 10 min in [25] was 90%. In addition, the remaining at 5 min in [29] is 94%. The remaining at 0 min in [31] is 100%.

Regarding `CCCC(OC(=O)c1ccccc1OC(C)=O)O[N+](=O)[O-]` (stereo unspecified), in [22], the AUC worked out at 73500 ng·h/mL.

Regarding `CCCCC(OC(=O)[C@@H](C)c1ccc2cc(OC)ccc2c1)O[N+](=O)[O-]` (stereo partly specified), the remaining at 0.25 h in [32] is 87%. Also, the remaining at 3 h in series [33] was 71%. Moreover, the remaining at 1 h in series [9] was 87%. In series [14], the half-life is more than 180 min. In addition, the remaining at 0.5 h in [34] is 87%. Besides, the remaining at 2 h in series [35] is 80%. Besides, the remaining at 10 min in series [25] was 96%. Moreover, the remaining at 5 min in series [29] was 98%. For the same compound, in series [31], the remaining at 0 min was 100%.

As to `CCC(OC(=O)c1ccccc1OC(C)=O)O[N+](=O)[O-]` (stereo unspecified), the AUC in [22] was determined as 53600 ng·h/mL.

Values taken from ChEMBL document CHEMBL3352635 (Bioorg Med Chem Lett, 2014).
